# Experiments:
# [1] = Toxicokinetics, rabbit DRF EFD study; settings: female, in vivo
# [2] = molecular target: T1, AhR (Homo sapiens, UniProt P35869); assay: In vitro off-target inhibition, AhR
# T1 sequence (P35869 11-848): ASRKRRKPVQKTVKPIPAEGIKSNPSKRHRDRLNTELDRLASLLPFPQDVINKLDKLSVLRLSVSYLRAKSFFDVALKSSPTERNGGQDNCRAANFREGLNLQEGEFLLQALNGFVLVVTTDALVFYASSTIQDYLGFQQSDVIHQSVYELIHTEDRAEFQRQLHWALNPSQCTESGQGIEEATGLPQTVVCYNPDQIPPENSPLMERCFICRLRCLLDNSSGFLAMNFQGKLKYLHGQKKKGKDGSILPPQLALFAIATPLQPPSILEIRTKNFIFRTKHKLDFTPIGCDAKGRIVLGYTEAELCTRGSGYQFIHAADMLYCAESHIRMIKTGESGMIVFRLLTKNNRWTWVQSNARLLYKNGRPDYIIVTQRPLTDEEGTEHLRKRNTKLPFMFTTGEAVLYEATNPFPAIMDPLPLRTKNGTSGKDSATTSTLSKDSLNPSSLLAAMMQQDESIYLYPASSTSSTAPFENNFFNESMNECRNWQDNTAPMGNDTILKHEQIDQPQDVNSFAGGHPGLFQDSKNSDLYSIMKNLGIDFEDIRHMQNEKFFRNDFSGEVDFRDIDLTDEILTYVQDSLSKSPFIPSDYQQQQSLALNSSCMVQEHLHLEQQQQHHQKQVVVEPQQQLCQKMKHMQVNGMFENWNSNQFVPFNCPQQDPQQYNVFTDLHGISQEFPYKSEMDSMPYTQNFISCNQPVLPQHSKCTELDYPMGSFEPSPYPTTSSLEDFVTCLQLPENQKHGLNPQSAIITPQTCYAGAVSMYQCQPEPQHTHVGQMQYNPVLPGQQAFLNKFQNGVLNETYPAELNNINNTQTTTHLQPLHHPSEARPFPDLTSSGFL
# [3] = molecular target: TSF1 (Homo sapiens, UniProt O75716); assay: ADP-Glo Kinase Assay, TSF1; format: biochemical
# TSF1, sequence (O75716 whole entry): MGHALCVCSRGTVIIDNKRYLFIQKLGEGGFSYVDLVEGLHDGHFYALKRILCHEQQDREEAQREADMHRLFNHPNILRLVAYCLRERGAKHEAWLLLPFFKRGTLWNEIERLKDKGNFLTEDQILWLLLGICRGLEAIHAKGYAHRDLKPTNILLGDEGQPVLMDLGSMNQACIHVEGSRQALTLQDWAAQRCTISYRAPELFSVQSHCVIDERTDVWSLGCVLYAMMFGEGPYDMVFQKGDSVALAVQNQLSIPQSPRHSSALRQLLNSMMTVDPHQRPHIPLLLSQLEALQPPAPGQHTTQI
# [4] = Rat main embryofetal developmental toxicity study; format: in vivo; settings: female, Sprague-Dawley, rat, in vivo, oral, maternal NOAEL, rat main EFD
# Method in brief: (§1)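 GLP main study following ICH S5(R2): 24 time-mated naïve Crl:CD SD females per group (plug day = GD0) given 2, 6 or 20 mg/kg/day orally once daily GD6–GD17. Vehicle was 20% w/w Kolliphor HS 15 / 50% w/w PEG 400 in water, with the compound suspended in it. Necropsy followed CO2 euthanasia on GD21. Maternal body weight, weight gain, food intake, pregnancy status, corpora lutea, postimplantation loss and live fetuses were recorded. Fetal weight, external, visceral and skeletal examinations were done.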
# [5] = tested on: pregnant rats; assay: Rat main embryofetal developmental toxicity study; format: in vivo; settings: for food consumption, % of control / maternal weight gain, % of control: GD6 to GD9
# Method in brief: as §1
# [6] = Toxicokinetics, rabbit main EFD study; settings: female, in vivo
# [7] = molecular target: All other off‐targets including kinases tested; assay: In vitro off-target and kinase panels, all other targets; format: biochemical; settings: read-out: IC50s, all other off‐targets including kinases tested, human
# [8] = rat main EFD, 2 mg/kg/day GD6-GD17
# [9] = rat main EFD, 6 mg/kg/day GD6-GD17
# [10] = rat main EFD, 20 mg/kg/day GD6-GD17
structure (smiles),measurement,setting,value
CS(=O)(=O)c1ccc(-c2cnc(N)c(-c3ccc(C(F)(F)F)nc3)c2)cc1 [MMV390048],AUC(0-t),[1]; 1 mg/kg/day,3750 ng·h/mL
same,Cmax,[1]; 1 mg/kg/day,267 ng/mL
same,Tmax,[1]; 1 mg/kg/day,2 h
same,AUC(0-t),[1]; 3 mg/kg/day,14900 ng·h/mL
same,Cmax,[1]; 3 mg/kg/day,857 ng/mL
same,Tmax,[1]; 3 mg/kg/day,4 h
same,AUC(0-t),[1]; 10 mg/kg/day,64500 ng·h/mL
same,Cmax,[1]; 10 mg/kg/day,3790 ng/mL
same,Tmax,[1]; 10 mg/kg/day,4 h
same,IC50,[2],7.9 µM
same,IC50,[3],7.3 µM
same,NOAEL,[4],2 mg/kg/day
same,Developmental safety margins,"[5]; rat NOAEL of 6 mg/kg/day vs observed clinical PK data, human volunteers and patients",< 1
same,Female with viable fetuses,[5]; [8],22/22
same,Postimplantation loss (%),[5]; [8],6.9%
same,"Edema, fetuses with malformation/total fetuses examined",[5]; [9],1/336
same,"Edema, litters with malformation/total litters examined",[5]; [9],1/23
same,Female with viable fetuses,[5]; [9],23/23
same,Postimplantation loss (%),[5]; [9],3.5%
same,"food consumption, % of control","[5]; rat main EFD, 6 mg/kg/day",8.9 % of control
same,"maternal weight gain, % of control","[5]; rat main EFD, 6 mg/kg/day",20.2 % of control
same,Female with viable fetuses,[5]; [10],22/22
same,"Hernias, fetuses with malformation/total fetuses examined",[5]; [10],1/154
same,"Hernias, litters with malformation/total litters examined",[5]; [10],1/22
same,Postimplantation loss (%),[5]; [10],2.9%
same,"food consumption, % of control","[5]; rat main EFD, 20 mg/kg/day",11.5 % of control
same,"maternal weight gain, % of control","[5]; rat main EFD, 20 mg/kg/day",41.1 % of control
same,AUC(0-t),[6]; 1 mg/kg/day,4090 ng·h/mL
same,Cmax,[6]; 1 mg/kg/day,250 ng/mL
same,Tmax,[6]; 1 mg/kg/day,4 h
same,AUC(0-t),[6]; 3 mg/kg/day,13600 ng·h/mL
same,Cmax,[6]; 3 mg/kg/day,894 ng/mL
same,Tmax,[6]; 3 mg/kg/day,2 h
same,AUC(0-t),[6]; 10 mg/kg/day,53300 ng·h/mL
same,Cmax,[6]; 10 mg/kg/day,3410 ng/mL
same,Tmax,[6]; 10 mg/kg/day,2 h
same,IC50,[7],≥ 20 µM

# From PMC9321963 (Birth Defects Research, 2022)
